High-throughput results (PubChem)
This is one part of a sample in which hits are shown more often than they occur.
Tb MetRS inh – blocks T. brucei methionyl-tRNA synthetase activity | purified T. brucei MetRS, ATP depletion, Kinase-Glo luminescence | inhibition, % at 11.9 µM | 360,000 tested, 0.4% active | AID 624268;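 active means inhibition above a per-plate cutoff of the control wells' mean inhibition plus 3 SD, cut at about 5.5% in these data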
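Test system – parasite MetRS enzyme · Reagent – substrates ATP, L-methionine and bulk Escherichia coli tRNA · Doses – 11.9 µM compound single dose, 0.9% DMSO · Times – 15 min enzyme-compound preincubation, 2 h reaction, 10 min detection, 25 °C · Signal – Kinase-Glo luminescence, ATP depletion format · Controls – DMSO-only wells as low control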
UPR CHOP act – activators of apoptotic arm of unfolded protein response (CHOP). 330,000 tested, 0.34% active. CHO-CHOP luciferase reporter, UPR activation, luminescence; percent of tunicamycin response over DMSO baseline. activation, % at 10 µM;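 active means at 10 µM dose, activation of 40% or more, normalized to positive control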
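Test system: CHO-CHOP cells, stable luciferase reporter of PERK-eIF2a-CHOP signalling | Quantity: 500 CHO-CHOP cells per well | Buffer or medium: F12 plus 10% serum | Compound dosing: 10 µM single point, 0.5% DMSO | Schedule: 6 h compound treatment, 37 °C | Signal: Luciferase luminescence | Control set: Tunicamycin high control, DMSO low control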
V-ATPase pHluor – yeast V-ATPase proton transport regulation by pHLuorin; 350,000 tested, 0.37% active; S. cerevisiae, pHLuorin cytosolic pH fluorescence; response, % at 10 µM; AID 504577; in the data active means response mostly above about 7.3%, no sharp cut-off; inactive means mostly below about 5.4%; further: actives read high
UPR XBP1 act – activators of adaptive arm of unfolded protein response (XBP1); CHO-XBP1 luciferase reporter, IRE1-XBP1 UPR activation, luminescence; percent of tunicamycin response, DMSO as zero; activation, % at 20 µM; 330,000 tested, 0.33% active;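 active means versus positive control, 20 µM dose yields 30% or more activation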
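Material: IRE1-XBP1 luciferase reporter CHO line / Quantity: one thousand reporter cells per well / Buffer or medium: F12 with 10% serum / Compound: 20 µM single concentration, DMSO 1% / Times: 6 h treatment, 37 °C / Detection: Steady-Glo luciferase glow luminescence, 10 min after reagent addition / Benchmarks: tunicamycin high, DMSO low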
CHOP inhibitor – blocks CHOP induction under ER stress. CHO-K1 CHOP-promoter luciferase, tunicamycin-induced, 15-18 h. inhibition, % at 10 µM. 220,000 tested, 3.8% active. AID 2732;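 active means compounds that reduced the stress-induced luciferase reporter signal by more than about 70% of percent inhibition, limit read from the data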
Each line names hits and unclear results; the compound was inactive in the other large screens.

Cc1ccc(-c2noc(CN(C(=O)c3cccc(Br)c3)C(C)C)n2)cc1	CHOP inhibitor 71
Cc1ccccc1-c1cnc(C(O)c2ccc(Cl)cc2C)[nH]1 (stereo not drawn)	none (no result: UPR CHOP act, V-ATPase pHluor, UPR XBP1 act, CHOP inhibitor)
O=C(c1ccco1)N1CCC(c2nc3c(nnn3Cc3ccc(F)cc3)c(=O)[nH]2)CC1	none (no result: CHOP inhibitor)
CC1CCN(CC(=O)N2c3ccccc3CC2C)CC1 (stereo not drawn)	none
COc1cccc(CNC(=O)[C@@H]2CCCN2C(=O)[C@@H]2CCCN2C(=O)c2cccc3ccccc23)c1	none (no result: UPR CHOP act, V-ATPase pHluor, UPR XBP1 act, CHOP inhibitor)
CCOC(=O)c1c(C)[nH]c(C(=O)CSc2ccccc2)c1C	V-ATPase pHluor 14
CC(C)(C)c1cc(CN2CCCCC2)cc(C(C)(C)C)c1O	none (no result: Tb MetRS inh, V-ATPase pHluor)
Cc1ccc(C(=O)N2CCN(c3ccc(NC(=S)NC(=O)Cc4ccccc4)cc3)CC2)cc1	CHOP inhibitor 74
CSc1nsc(/C=C/Nc2ccc(C)c(C)c2)c1C#N	CHOP inhibitor 87
Cc1ccc(C2=Nc3ccccc3N=C(c3ccco3)C2)c(O)c1	CHOP inhibitor 72
CCc1ccc(N(CC(=O)Nc2nc3ccc(C)cc3s2)S(=O)(=O)c2c(C)noc2C)cc1	CHOP inhibitor 82.6
Cc1ccc(NC(=S)NNC(=O)C2CC2c2ccc(C)cc2)cc1 (stereo not drawn)	none
COc1cc(/C=c2\sc3nc(-c4ccncc4)nn3c2=O)ccc1OC(C)=O	CHOP inhibitor 107 (no result: Tb MetRS inh, UPR CHOP act, V-ATPase pHluor, UPR XBP1 act)
CN(Cc1ccc(F)cc1)S(=O)(=O)c1nnc(NC(=O)c2ccccc2Br)s1	none (no result: CHOP inhibitor)
O=C(O)CSc1nc(-c2ccc(Cl)cc2)nc2c1oc1ccccc12	CHOP inhibitor 74.3 (no result: UPR CHOP act, UPR XBP1 act)
CC(NC(=S)Nc1ccccc1C(F)(F)F)C1CC2CCC1C2 (stereo not drawn)	none
O=C1/C(=C/C=C/c2ccccc2)Oc2c1ccc(O)c2CN1CCN(CCO)CC1	none
O=C1c2ccccc2-c2c1cccc2C(=O)N1CCCCCC1	V-ATPase pHluor 15
CC1C(=O)C(C)C(c2cc(Cl)ccc2O)NC1c1cc(Cl)ccc1O (stereo not drawn)	none (no result: CHOP inhibitor)
CC(/C=C/c1ccc(N(C)C)cc1)=N/N=C1/NC(=O)CC(C(=O)Nc2ccc(Cl)cc2)S1 (stereo not drawn)	CHOP inhibitor 71
CCNC(=S)N(Cc1ccc2c(c1)OCO2)C1CC(=O)N(c2ccc(OC)cc2)C1=O (stereo not drawn)	none
CC(=O)NS(=O)(=O)c1ccc(NC(=S)NC(=O)Cc2ccccc2)cc1	none
Cc1cc(C)n(-c2nc(Nc3ccccc3)nc(-n3nc(C)cc3C)n2)n1	none
Cc1cc(NC(=O)CC(C)(C)C)nc2c1c(=O)oc1ccccc12	CHOP inhibitor 74
CCCOc1ccc(NC(=O)CC2C(=O)N(CC)C(=S)N2Cc2cccs2)cc1 (stereo not drawn)	CHOP inhibitor 92.9
Cc1cccc(NC(=O)CC2SC(=NC3CCCCC3)NC2=O)c1 (stereo not drawn)	CHOP inhibitor 74
CC(NC(=O)c1ccc(N(C)C)cc1)C1CC2CCC1C2 (stereo not drawn)	CHOP inhibitor 78.8 (no result: UPR CHOP act, UPR XBP1 act)
COC(=O)[C@]12CCCCC=C1N(CCC1=CCCCC1)C(=O)[C@H](CC(=O)N1CCOCC1)C2	none (no result: UPR CHOP act, V-ATPase pHluor, UPR XBP1 act, CHOP inhibitor)
CCOC(=O)[C@]12CCCC=C1N(Cc1ccco1)C(=O)[C@H](CC(=O)NCCc1ccccc1OC)C2	none (no result: UPR CHOP act, V-ATPase pHluor, UPR XBP1 act, CHOP inhibitor)
COc1ccc(NC(=O)c2ccco2)cc1NC(=O)c1c(F)c(F)c(OC)c(F)c1F	none
CN(C)c1ccc(-c2csc(C(C)(O)c3ccccc3)n2)cc1 (stereo not drawn)	none (no result: UPR CHOP act, V-ATPase pHluor, UPR XBP1 act, CHOP inhibitor)
Cn1c(=O)c(C(=O)COc2ccc(F)cc2Cl)c(N)n(Cc2ccccc2)c1=O	CHOP inhibitor 78.8
OC(c1ccc(Cl)c(Cl)c1)c1ncc(-c2ccccc2Cl)[nH]1 (stereo not drawn)	none (no result: UPR CHOP act, V-ATPase pHluor, UPR XBP1 act, CHOP inhibitor)
O=C1NC[C@H](Cc2ccccc2)N(CCc2cc(C(F)(F)F)cc(C(F)(F)F)c2)C1=O	none (no result: UPR CHOP act, V-ATPase pHluor, UPR XBP1 act, CHOP inhibitor)
COc1ccc(C(=O)N/C(N)=N/c2nc3ccccc3o2)cc1	none
Cc1cc(C(=O)OCC(=O)c2ccc(Br)s2)c(C)o1	CHOP inhibitor 78.7 (no result: Tb MetRS inh, V-ATPase pHluor)
NC(=O)c1ccccc1NC(=O)CSC1=NCCS1	none (no result: CHOP inhibitor)
C=CCC[C@H](CCCCC)OC(=O)/C=C/[C@@H](O)[C@H](O)C[C@@H](O)CC=C	none (no result: UPR CHOP act, V-ATPase pHluor, UPR XBP1 act, CHOP inhibitor)
O=Nc1c2cc(-c3ccccc3)[nH]nc-2c2ccccc12	CHOP inhibitor 92 (no result: UPR CHOP act, UPR XBP1 act)
Nc1nc(SCc2ccc(F)cc2)ns1	V-ATPase pHluor 24
Cc1c(C(=O)NCCSCc2ccc(Cl)cc2Cl)cccc1[N+](=O)[O-]	CHOP inhibitor 72.1
O=C(N/N=C/c1ccc(-c2cccc(C(F)(F)F)c2)o1)c1ccccc1O	CHOP inhibitor 90
COc1cc(/C=N/NC(=O)c2ccc(COc3cc(C)ccc3C(C)C)cc2)cc(OC)c1O	none
COc1ccc(NC(=O)c2ccco2)cc1N	CHOP inhibitor 70
O=c1oc2ccccc2cc1-c1cn2ccccc2n1	CHOP inhibitor 95
COC(=O)c1c(NC(=S)Nc2ccccc2Cl)sc(C)c1C	CHOP inhibitor 89.2
Cc1nn(-c2ccccc2)c2sc(C(=O)N3CCCCC3)cc12	CHOP inhibitor 81.9
Cc1cc(NC(=O)CCCN2C(=O)/C(=C/c3cccs3)SC2=S)no1	CHOP inhibitor 76
C=CCN1C(=O)C(CC(=O)Nc2ccc(OCCC)cc2)N(CCCN2CCN(Cc3ccccc3)CC2)C1=S (stereo not drawn)	CHOP inhibitor 94.0
CC1(c2ccccc2)NC(=O)N(CC(=O)Nc2ccc(N3CCOCC3)cc2)C1=O (stereo not drawn)	none (no result: CHOP inhibitor)
COc1ccc(CNc2cccc(F)c2)cc1Br	CHOP inhibitor 86
N#Cc1ccsc1NC(=O)COC(=O)CCCSc1nc2ccccc2s1	CHOP inhibitor 73
CC(C)C(C(=O)NCC1CCCO1)N(C(=O)CNS(=O)(=O)c1ccc(F)cc1)C1CCCCC1 (stereo not drawn)	none (no result: CHOP inhibitor)
Cc1nc(SCC(=O)O)c(C#N)c2c1CCCC2	none
Cc1ccc(N=C2NC(=O)S/C2=C\c2ccco2)cc1	CHOP inhibitor 100
O=C(NCc1ccc(Cl)cc1)C1CCC(CNS(=O)(=O)c2ccccc2)CC1 (stereo not drawn)	none (no result: CHOP inhibitor)
Cc1ccccc1-n1c(C)nnc1SCC(=O)N(C)C1CCS(=O)(=O)C1 (stereo not drawn)	V-ATPase pHluor 15
CC(c1ccccc1)N(CCC(c1ccccc1)C1CCOC(C)(C)C1)C(=O)c1ccco1 (stereo not drawn)	CHOP inhibitor 79.8
Cc1ccc(NCC(=O)N/N=C/c2ccc(-c3cccc(C(F)(F)F)c3)o2)cc1	CHOP inhibitor 81
O=C(NC(c1ccccc1)c1ccccc1)c1ccc(=O)[nH]n1	none
Cc1ccc2nc(-c3ccc(NS(C)(=O)=O)cc3)cc(-c3ccccc3)c2c1	CHOP inhibitor 78
C#CCOCCOCCOCCNc1nc(N2CCN(C(=O)CCCCCCCCCCNC(=O)[C@H]([C@@H](C)CC)n3cc(CCCCN=C(N)N)nn3)CC2)nc(N2CCN(C(=O)CCCCCCCCCCNC(=O)[C@H](CCCCN)n3cc(C[C@@H](C)CC)nn3)CC2)n1	UPR XBP1 act 39.0 (no result: Tb MetRS inh, V-ATPase pHluor, CHOP inhibitor)
Cc1c(C#N)c(O)n(CCO)c(=O)c1N=Nc1ccc2c(c1)COC2=O	CHOP inhibitor 94.2
COc1ccc(CN(CCC(c2ccc(F)cc2)C2CCOC(C)(C)C2)C(=O)c2ccco2)cc1 (stereo not drawn)	none
COc1ccc(-n2nc(C(=O)Nc3nc4ccc(OC)cc4s3)c3ccccc3c2=O)c(OC)c1	CHOP inhibitor 88 (no result: Tb MetRS inh, V-ATPase pHluor)
COc1ccc(OC)c(NC(=O)NNC(=O)c2cc3occc3[nH]2)c1	Tb MetRS inh 9.2 (no result: CHOP inhibitor)
